CCR6 antagonist = antagonists of human CCR6 receptor; inhibition, % at 20 µM; P51684; CHO-K1 CCR6 PathHunter beta-arrestin, luminescence, CCL20-stimulated; AID 493098; 0.49% of 340,000 active;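 active means compounds whose inhibition of the agonist-driven luminescence signal at 20 µM reaches about 50%, limit read from the data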;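 further: cells stimulated with CCL20 at 14 nM final; plate controls were DMSO with CCL20 for no effect and DMSO without agonist for full effect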
APJ antag = blocks the human apelin receptor APJ. inhibition, % at 20 µM. AID 2521. P35414. 0.32% of 330,000 active. CHO-K1 APJ beta-arrestin complementation, luminescence;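 active means inhibition above about 40% at 20 µM, limit read from the data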;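 further: cells challenged with 10 nM apelin-13 agonist together with compound; plate controls were apelin-13 plus DMSO wells for no effect and DMSO wells lacking apelin-13 for full effect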
Target sequence (P35414 whole entry, looked up): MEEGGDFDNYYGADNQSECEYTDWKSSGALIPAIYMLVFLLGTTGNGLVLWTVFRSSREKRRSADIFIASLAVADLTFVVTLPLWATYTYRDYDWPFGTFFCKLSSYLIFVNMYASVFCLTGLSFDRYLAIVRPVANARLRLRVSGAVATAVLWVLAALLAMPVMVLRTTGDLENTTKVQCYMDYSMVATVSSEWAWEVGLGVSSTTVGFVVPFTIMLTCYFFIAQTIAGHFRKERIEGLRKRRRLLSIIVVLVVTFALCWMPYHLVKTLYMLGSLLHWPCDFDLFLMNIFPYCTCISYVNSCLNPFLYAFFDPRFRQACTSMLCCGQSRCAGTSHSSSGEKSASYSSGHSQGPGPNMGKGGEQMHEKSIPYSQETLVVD
EBI2 antag = antagonists of human EBI2 receptor. P32249. EBI2 beta-arrestin recruitment, luminescence, 7a,25-OHC stimulated. inhibition, % at 5 µM. 0.81% of 360,000 active. AID 651636; in the data active means inhibition above about 38%;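 further: enzyme fragment complementation signal reports receptor beta-arrestin coupling in cells; 0% = agonist plus DMSO wells and 100% = wells without agonist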
CXCR6 block = blocks human CXCR6 beta-arrestin recruitment. CHO-K1 PathHunter CXCR6 beta-arrestin, luminescence. inhibition, % at 20 µM. 0.36% of 360,000 active. AID 602244; in the data active means inhibition above about 34%, passing the limit was not always enough;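 further: antagonist mode with CXCL16 agonist at 10 nM final; 0% = 10 nM CXCL16 with DMSO and 100% = unstimulated wells without agonist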
Target sequence (O00574 whole entry, looked up): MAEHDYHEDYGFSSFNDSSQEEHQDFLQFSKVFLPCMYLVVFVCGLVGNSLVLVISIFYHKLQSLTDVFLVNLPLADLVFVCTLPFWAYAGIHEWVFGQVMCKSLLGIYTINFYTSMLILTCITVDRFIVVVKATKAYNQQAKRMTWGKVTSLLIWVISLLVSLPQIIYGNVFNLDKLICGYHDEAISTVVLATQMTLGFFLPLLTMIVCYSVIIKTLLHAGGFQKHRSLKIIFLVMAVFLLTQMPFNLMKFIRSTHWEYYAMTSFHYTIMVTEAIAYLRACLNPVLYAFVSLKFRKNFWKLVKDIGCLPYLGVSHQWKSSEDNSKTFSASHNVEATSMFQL
APJ agonist = agonists of human APJ apelin receptor; CHO-K1 APJ PathHunter beta-arrestin, luminescence; 0% DMSO wells, 100% apelin; AID 2520; 0.11% of 330,000 active; activation, % at 20 µM;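 active means activation more than six SD over the plate average, tested at 20 µM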;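 further: 0% = DMSO alone and 100% = apelin-13 at 10 nM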
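Test system: CHO-K1 APJ beta-arrestin complementation cell line | Compound: Single test compound dose, 20 µM final, 1% DMSO | Incubation: Compound 90 min 25 °C, reagent 1 h | Measured by: beta-gal luminescence | Read-out basis: APJ–arrestin association signal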
APJ antag confirm = APJ receptor antagonism confirmation; shares compounds with APJ antag; APJ beta-arrestin recruitment, luminescence, antagonist mode; inhibition, % at 20 µM; 66% of 950 active; AID 2766; in the data active means inhibition above about 50%
CXCR6 confirm = CXCR6 antagonism confirmation, single concentration; shares compounds with CXCR6 block; CHO-K1 CXCR6 PathHunter beta-arrestin, luminescence; inhibition, % at 20 µM; 65% of 700 active;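 active means mean inhibition over four retests above 40%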;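 further: receptor stimulated with 10 nM CXCL16 agonist; beta-galactosidase fragment complementation upon beta-arrestin recruitment to receptor; plate controls were CXCL16 plus DMSO for no effect and DMSO without CXCL16 for full effect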
EBI2 antag conf = EBI2 (human) antagonism, single concentration confirmation | AID 651997 | inhibition, % at 5 µM | shares compounds with EBI2 antag | 29% of 2,400 active | EBI2 beta-arrestin luminescence, 7a,25-OHC antagonism;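 active means inhibition of at least 50%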
EBI2 ag = activates EBI2, counter-screen for EBI2 antagonists; shares compounds with EBI2 antag; EBI2-expressing cells, agonist mode, luminescence, 60 min; 0% vehicle, 100% 7α,25-dihydroxycholesterol control; 2,400 tested, under 10 active; activation, % at 5 µM; AID 652000;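 active means activation of at least 50%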
bGal counter = beta-galactosidase inhibition counter-screen. shares compounds with EBI2 antag. purified beta-galactosidase, luminescent Galacton Star, 15 min. inhibition, % at 5 µM. 1% of 2,400 active;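 active means replicate-average signal at least 3 plate SD below neutral wells, shown as high inhibition, flagging enzyme-inhibiting false positives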;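 further: 0% = DMSO wells with enzyme and 100% = wells lacking enzyme; higher means stronger loss of beta-gal luminescence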
* = called active by the depositor; · = not tested or not shown. Rows were chosen to be rich in hits. Some 1.5% of all compounds tested hit in one or more screens of this group.

SMILES | CCR6 antagonist | APJ antag | EBI2 antag | CXCR6 block | APJ agonist | EBI2 antag conf | EBI2 ag | bGal counter | others
CCCCn1c(NC(=O)c2ccco2)c(C(=O)OCC)c2nc3ccccc3nc21 | 58* | 64* | 18 | 21 | -22 | · | · | · | APJ antag confirm=55*
O=C(c1cc(C(=O)NCc2ccccc2)c(=O)n(Cc2ccccc2)c1)c1cc(Br)ccc1O | 27 | 4 | 21 | -8 | 1 | · | · | ·
CN1C(=O)C(=Cc2ccc(N3CCOCC3)o2)C(=O)N(C)C1=O | 17 | 9 | -6 | 2 | -3 | · | · | ·
COc1ccc(-n2c(/C=C/c3ccc(O)c(OC)c3)nc3ccccc3c2=O)cc1 | 19 | -17 | -13 | 10 | -2 | · | · | ·
COC(=O)C1=C(c2c(C)noc2C)C[C@@H]2CC[C@H]1N2C(=O)N1CCOCC1 | 2 | 9 | -7 | -7 | -4 | · | · | ·
C=C1C(=O)OC2CC3(C)OC3C3OC3C3=CC(OC3=O)C12 (stereo not drawn) | · | · | -2 | 8 | · | · | · | ·
CCOC(=O)c1cncn1[C@@H](C)c1ccccc1 | 7 | -2 | 56* | 3 | 0 | 30 | -1 | 2
CC12CCC3C(CC=C4CC(O)CCC43C)C1C/C(=C\c1cccc(F)c1)C2=O (stereo not drawn) | -17 | 13 | 46* | -1 | 5 | 5 | 0 | -8
Cc1c(N=Nc2c(O)[nH]c(=S)[nH]c2=O)c(=O)n(-c2ccccc2)n1C | 44 | 14 | 13 | 52* | 1 | · | · | · | CXCR6 confirm=52*
O=C(COc1ccccc1)c1cn(Cc2ccccc2)c2ccccc12 | 20 | -5 | 46* | 0 | -2 | 26 | -1 | -14
Cc1ccc(OCC(=O)N2CCN(CC3CC4C=CC3C4)CC2)cc1 (stereo not drawn) | 18 | 17 | 84* | -6 | -2 | 62* | -1 | -5
COC(=O)C1=C(c2c(C)noc2C)C[C@@H]2CC[C@H]1N2C(=O)N1CCC(O)(c2ccc(Cl)cc2)CC1 | 5 | 7 | 42* | 4 | -2 | 26 | -1 | -18
Cc1ncc(C(=O)O)n1C(C)c1ccccc1 (stereo not drawn) | · | · | -2 | 3 | · | · | · | ·
CC1=C(O)C(=O)C=C2C1=CC=C1C2(C)CCC2(C)C3CC(C)(C(=O)O)CCC3(C)CCC12C (stereo not drawn) | · | · | -33 | 64* | · | · | · | · | CXCR6 confirm=53*
O=C1NCN(c2ccccc2)C12CCN(C(CCc1ccccc1)c1nnnn1C1CCCCC1)CC2 (stereo not drawn) | · | · | -10 | 2 | · | · | · | ·
O=S(=O)(c1cccc2ccccc12)N1Cc2ccccc2-n2nncc2C1 | · | · | 9 | -3 | · | · | · | ·
Cc1ccc(O)c(C(=O)c2cc(C(=O)NCc3ccccc3)c(=O)n(Cc3ccccc3)c2)c1 | -2 | 6 | 42* | 12 | -5 | 16 | 0 | 3
Nc1c(C(=O)OCc2ccccc2)c2nc3ccccc3nc2n1Cc1cccs1 | 0 | 63* | 50* | 33 | -11 | 12 | -1 | -11 | APJ antag confirm=-11
Nc1cc(Cl)c2nonc2c1[N+](=O)[O-] | 46 | · | 39 | 46* | · | · | · | · | CXCR6 confirm=58*
COCCCn1c(N)c(C(=O)OC(C)COC)c2nc3ccccc3nc21 (stereo not drawn) | 5 | 27 | -2 | 14 | -4 | · | · | ·
COc1cc(/C=C(/C)[N+](=O)[O-])ccc1OCc1ccccc1Cl | 61* | 28 | 72* | 50* | 5 | · | · | ·
Cc1ccc(N(C)C(=O)Oc2ccc(C(=O)c3ccc(Cl)cc3)cc2)cc1 | -2 | 11 | 78* | 12 | -2 | 44 | -1 | -17
Nc1c(C(=O)NCCN2CCOCC2)c2nc3ccccc3nc2n1Cc1ccccc1 | 0 | 12 | 74* | -2 | -4 | 34 | 1 | 6
COc1ccc(OCC(=O)N2CCN(C/C=C/c3ccccc3)CC2)cc1 | 10 | -5 | 93* | -10 | 2 | 77* | 0 | -8
COC(=O)[C@@]1(Sc2ccc(C)cc2)CC(=O)N(P(=O)(OC)OC)[C@@H]1c1ccccc1 | · | · | 12 | -6 | · | · | · | ·
SMILES | CCR6 antagonist | APJ antag | EBI2 antag | CXCR6 block | APJ agonist | EBI2 antag conf | EBI2 ag | bGal counter | others
CNC(=O)C[C@H]1CC[C@@H]2NC[C@H](O)COC[C@H]2O1 | · | · | -4 | · | · | · | · | ·
COc1ccc(N=Cc2c(O)n(Cc3cccs3)c(=O)[nH]c2=O)cc1 | 2 | 4 | 31 | -8 | -1 | · | · | ·
Cc1nc2cc(C(F)(F)F)ccc2n1C1CCN(Cc2nnnn2CCc2ccccc2)CC1 | -3 | -12 | 37* | -4 | -4 | 45 | 1 | 3
O=C(COc1ccc(Cl)cc1)N1CCN(C/C=C/c2ccccc2)CC1 | 6 | -20 | 96* | 1 | 1 | 86* | 1 | -13
COc1cc(OC)c(OC)cc1CN1CCN(C(=O)COc2ccc3ccccc3c2)CC1 | -13 | -22 | 71* | 0 | -3 | 41 | -1 | -11
CSCCC(c1nnnn1-c1ccc2c(c1)OCCO2)N1CCC(n2c(=O)[nH]c3ccccc32)CC1 (stereo not drawn) | · | · | -43 | 3 | · | · | · | ·
Cc1cccc(C)c1-n1nnnc1C(c1cccs1)N1CCC2(CC1)C(=O)NCN2c1ccccc1 (stereo not drawn) | · | · | 2 | 5 | · | · | · | ·
CCC(C)OC(=O)c1c(N)n(Cc2cccs2)c2nc3ccccc3nc12 (stereo not drawn) | -27 | 17 | 44* | 20 | -4 | 39 | -2 | -21
O=c1c(C=NCc2cccs2)c(O)n(C2CCCCC2)c(=O)n1C1CCCCC1 | 11 | 7 | 44* | 7 | 7 | 2 | -1 | -10
COc1cc(O)c2c(c1)/C=C/C[C@H](O)[C@H](O)C(=O)CCC[C@H](C)OC2=O | · | · | -2 | -10 | · | · | · | ·
CN(C)c1ccc(/C=C/C=C/c2sc3ccccc3[n+]2C)cc1 | 32 | 2 | 0 | 20 | -3 | · | · | ·
CCn1c(O)c(N=Nc2ccc(S(=O)(=O)N3CCOCC3)cc2)c(=O)n(CC)c1=S | 29 | 56* | 18 | 23 | -5 | · | · | · | APJ antag confirm=55*
COC(=O)C1=C(c2ccc(Cl)c(C(F)(F)F)c2)C[C@@H]2CC[C@H]1N2C(=O)NCCOc1ccc(OC)cc1 | 24 | 2 | 44* | 6 | -2 | 24 | -2 | -3
COc1cc(/C=C/[N+](=O)[O-])ccc1O | 56* | -15 | -26 | 28 | 1 | · | · | ·
